Data set [1] deals with Semliki Forest virus. Description: Antiviral activity against SFV infected in BHK cells after 14 hrs by luciferase reporter gene assay. It is filed as functional, organism-based. The essentials: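 SFV-Rluc reporter virus from infectious cDNA clone; BHK-21 cells infected at low multiplicity (0.001 PFU/cell) and incubated 14 h, spanning over 2 infectious cycles. Serial dilutions of each derivative tested. Luciferase read-out as surviving virus fraction. IC50 from a sigmoidal dose-response fit; means ± SD, n = 6. 3′-Amino-3′-deoxyadenosine (20 µM) served as screen positive control.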
(Reporter assays use an easily measured gene product as a stand-in for the process of interest.)

The nature of data set [2]: Cytotoxicity against human HuH7 cells assessed as cell viability at 50 uM after 24 hrs.
The nature of data set [3]: Cytotoxicity against human HuH7 cells assessed as cell viability at 500 uM after 24 hrs. The following applies: read-out: Activity. In kind it is cell-based, Huh-7. A digest of the protocol: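 Huh-7 human hepatocellular carcinoma cells exposed 24 h to derivative at 500 µM in an extended cytotoxicity analysis. Viability measured as intracellular ATP content and reported as surviving fraction.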

The test system of data set [4] is Semliki Forest virus. The experiment in a line: Antiviral activity against SFV infected in BHK cells assessed as surviving virus fraction at 50 uM after 14 hrs by luciferase reporter gene assay. In kind it is functional. Further details: scale not given here.

Each structure is given as a SMILES string. A value given as a limit tells only on which side of the number the result lay.

On to `C=C(C)[C@@H]1CC[C@]2(CO)CC[C@]3(C)[C@H](CC[C@@H]4[C@@]5(C)CC[C@H](OC(C)=O)C(C)(C)[C@@H]5CC[C@]43C)[C@@H]12`, for which the IC50 with Semliki Forest virus [1] (read-out: IC50) was 24.2 µM; in the data set on Semliki Forest virus [1] (read-out: pIC50 (converted)) it was 24 µM. In addition, the viability at 24 h, 50 µM in data set [2] was found to be 86%. The viability at 24 h, 500 µM in data set [3] was more than 80%. The Activity with Semliki Forest virus [4] is given as 3%.
Taken in the same sequence, the figures for `C=C(C)[C@@H]1CC[C@]2(C(=O)O)CC[C@]3(C)[C@H](CC[C@@H]4[C@@]5(C)CCC(=O)C(C)(C)[C@@H]5CC[C@]43C)[C@@H]12` [BETUNOLIC ACID] were 13.3 µM, 13.2 µM, 89%, more than 80% and 13%.
In the case of `CCCCn1c(=O)n2n(c1=O)[C@]1(C(C)C)CC[C@]3(COC(C)=O)CC[C@]4(C)C(=C31)[C@@H]2C[C@@H]1[C@@]2(C)CC[C@H](OC(C)=O)C(C)(C)[C@@H]2CC[C@]14C`, the values for the IC50 in the data set with Semliki Forest virus [1] (read-out: IC50) and in the data set with Semliki Forest virus [1] (read-out: pIC50 (converted)) were 37.9 µM and 38 µM, respectively. Further, the viability at 24 h, 50 µM in data set [2] is 81%. The viability at 24 h, 500 µM in data set [3] was more than 80%. The Activity with Semliki Forest virus [4] is 19%.
Taken in the same sequence, the figures for `CC(=O)OC[C@]12CC[C@]3(C(C)C)O[C@]13[C@H]1CC[C@@H]3[C@@]4(C)CC[C@H](OC(C)=O)C(C)(C)[C@@H]4CC[C@@]3(C)[C@]1(C)CC2` were 13.3 µM, 11.5 µM, 92%, more than 80% and 16%.
Taken in the same sequence, the figures for `CC(C)[C@@H]1CC[C@]2(C(=O)O)CC[C@]3(C)[C@H](CC[C@@H]4[C@@]5(C)CCC(=O)C(C)(C)[C@@H]5CC[C@]43C)[C@@H]12` [DIHYDROBETULONIC ACID] were 30.6 µM, 30.2 µM, 102%, more than 80% and 14%.
The like results for `CC(=O)OC[C@]12CCC(C(C)C)=C1[C@H]1CC[C@@H]3[C@@]4(C)CC[C@H](OC(C)=O)C(C)(C)[C@@H]4CC[C@@]3(C)[C@]1(C)CC2` were, in that order, 43.2 µM, 42.7 µM, 87%, more than 80% and 15%.
Consider `CCCC(=O)OC[C@]12CC[C@]3(C(C)C)C1=C1[C@H](C[C@@H]4[C@@]5(C)CC[C@H](OC(=O)CCC)C(C)(C)[C@@H]5CC[C@@]4(C)[C@]1(C)CC2)n1c(=O)n(C)c(=O)n13`, for which the IC50 is 30.1 µM in the data set with Semliki Forest virus [1] (read-out: IC50) and 30.2 µM in the data set on Semliki Forest virus [1] (read-out: pIC50 (converted)). Further, in data set [2], the viability at 24 h, 50 µM stood at 93%. Moreover, in the data set with Semliki Forest virus [4], the Activity worked out at 18%.
Regarding `CC(=O)OC[C@]12CC[C@]3(C(C)C)C1=C1[C@H](C[C@@H]4[C@@]5(C)CC[C@H](OC(C)=O)C(C)(C)[C@@H]5CC[C@@]4(C)[C@]1(C)CC2)n1c(=O)n(-c2cccc(Cl)c2)c(=O)n13`, the results for the IC50 with Semliki Forest virus [1] (read-out: IC50) and in the data set on Semliki Forest virus [1] (read-out: pIC50 (converted)) were 22.1 µM and 22.4 µM, respectively. Besides, the viability at 24 h, 50 µM in data set [2] worked out at 95%. The viability at 24 h, 500 µM in data set [3] is more than 80%. For the same molecule, in the data set on Semliki Forest virus [4], the Activity was found to be 1%.
With `C=C(C)[C@@H]1CC[C@]2(C=O)CC[C@]3(C)[C@H](CC[C@@H]4[C@@]5(C)CCC(=O)C(C)(C)[C@@H]5CC[C@]43C)[C@@H]12` [BETULONAL], the IC50 in the data set with Semliki Forest virus [1] (read-out: IC50) is 38.3 µM; with Semliki Forest virus [1] (read-out: pIC50 (converted)) it was 38 µM. Further, the viability at 24 h, 50 µM in data set [2] worked out at 90%. Moreover, the viability at 24 h, 500 µM in data set [3] was determined as 52%. In addition, the Activity in the data set on Semliki Forest virus [4] was determined as 8%.
The like results for `C=C(C)[C@@H]1CC[C@]2(COC(C)=O)CC[C@]3(C)[C@H](CC[C@@H]4[C@@]5(C)CCC(=O)C(C)(C)[C@@H]5CC[C@]43C)[C@@H]12` were, in that order, 48.5 µM, 47.9 µM, 83%, more than 80% and 11%.
For `C=C(C)[C@@H]1CC[C@]2(C#N)CC[C@]3(C)[C@H](CC[C@@H]4[C@@]5(C)CC[C@H](OC(C)=O)C(C)(C)[C@@H]5CC[C@]43C)[C@@H]12`, in data set [2], the viability at 24 h, 50 µM worked out at 69%. In addition, the Activity in the data set with Semliki Forest virus [4] amounted to 60%.
The like results for `C=C(C)[C@@H]1CC[C@]2(COC(=O)c3ccccc3NC(C)=O)CC[C@]3(C)[C@H](CC[C@@H]4[C@@]5(C)CC[C@H](O)C(C)(C)[C@@H]5CC[C@]43C)[C@@H]12` were, in that order, 94% and 82%.
On to `C=C(C)[C@@H]1CC[C@]2(COS(C)(=O)=O)CC[C@]3(C)[C@H](CC[C@@H]4[C@@]5(C)CC[C@H](OC(C)=O)C(C)(C)[C@@H]5CC[C@]43C)[C@@H]12`, for which the viability at 24 h, 50 µM in data set [2] is 99%. For the same molecule, the Activity in the data set on Semliki Forest virus [4] was determined as 46%.
The like results for `C=C(C)[C@@H]1CC[C@]2(/C=N/O)CC[C@]3(C)[C@H](CC[C@@H]4[C@@]5(C)CC/C(=N\O)C(C)(C)[C@@H]5CC[C@]43C)[C@@H]12` [BETULIN-3,28-DIOXIME] were, in that order, 80% and 121%.
The like results for `CCn1c(=O)n2n(c1=O)[C@]1(C(C)C)CC[C@]3(COC(C)=O)CC[C@]4(C)C(=C31)[C@@H]2C[C@@H]1[C@@]2(C)CC[C@H](OC(C)=O)C(C)(C)[C@@H]2CC[C@]14C` were, in that order, 40% and 24%.
Consider `CC(=O)OC[C@]12CC[C@]3(C(C)C)C1=C1[C@H](C[C@@H]4[C@@]5(C)CC[C@H](OC(C)=O)C(C)(C)[C@@H]5CC[C@@]4(C)[C@]1(C)CC2)n1c(=O)n(-c2ccc(F)cc2)c(=O)n13`, for which the viability at 24 h, 50 µM in data set [2] was found to be 95%. Besides, the Activity with Semliki Forest virus [4] is listed as 64%.
As to `C=C(C)[C@@H]1CC[C@]2(COC(C)=O)CC[C@]3(C)[C@H](CC[C@@H]4[C@@]5(C)CC[C@H](OC(C)=O)C(C)(C)[C@@H]5CC[C@]43C)[C@@H]12` [BETULIN DIACETATE], the IC50 with Semliki Forest virus [1] (read-out: IC50) is 9.1 µM; in the data set with Semliki Forest virus [1] (read-out: pIC50 (converted)) it was 9.12 µM. Moreover, in data set [2], the viability at 24 h, 50 µM amounted to 97%. In the data set with Semliki Forest virus [4], the Activity turned out to be 21%.
As to `C=C(C)[C@@H]1CC[C@]2(COC(=O)CBr)CC[C@]3(C)[C@H](CC[C@@H]4[C@@]5(C)CC[C@H](O)C(C)(C)[C@@H]5CC[C@]43C)[C@@H]12`, in data set [2], the viability at 24 h, 50 µM is 11%. Also, the Activity in the data set with Semliki Forest virus [4] was found to be 125%.
`CC(C)[C@@]12CC[C@]3(COC(=O)c4ccccc4)CC[C@]4(C)C(=C31)[C@H](C[C@@H]1[C@@]3(C)CC[C@H](OC(=O)c5ccccc5)C(C)(C)[C@@H]3CC[C@]14C)n1c(=O)n(-c3ccccc3)c(=O)n12`: in data set [2], the viability at 24 h, 50 µM worked out at 88%. In addition, the Activity with Semliki Forest virus [4] is 50%.
The like results for `CC(=O)OC[C@]12CC[C@]3(C(C)C)C1=C1[C@H](C[C@@H]4[C@@]5(C)CC[C@H](OC(C)=O)C(C)(C)[C@@H]5CC[C@@]4(C)[C@]1(C)CC2)n1c(=O)n(-c2ccc4c(c2)CCC4)c(=O)n13` were, in that order, 93% and 81%.
`CC(C)C(=O)OC[C@]12CC[C@]3(C(C)C)C1=C1[C@H](C[C@@H]4[C@@]5(C)CC[C@H](OC(=O)C(C)C)C(C)(C)[C@@H]5CC[C@@]4(C)[C@]1(C)CC2)n1c(=O)n(C)c(=O)n13`: in data set [2], the viability at 24 h, 50 µM turned out to be 106%. For the same molecule, the viability at 24 h, 500 µM in data set [3] is more than 80%. Also, in the data set with Semliki Forest virus [4], the Activity is 24%.
Regarding `C=C(C)[C@@H]1CC[C@]2(C#N)CC[C@]3(C)[C@H](CC[C@@H]4[C@@]5(C)CC/C(=N\OC(C)=O)C(C)(C)[C@@H]5CC[C@]43C)[C@@H]12`, the viability at 24 h, 50 µM in data set [2] is 85%. For the same molecule, the Activity in the data set on Semliki Forest virus [4] is listed as 73%.
The like results for `C=C(C)[C@@H]1CC[C@]2(/C=N/O)CC[C@]3(C)[C@H](CC[C@@H]4[C@@]5(C)CC[C@H](O)C(C)(C)[C@@H]5CC[C@]43C)[C@@H]12` were, in that order, 82% and 55%.
Taken in the same sequence, the figures for `C=C(C)[C@@H]1CC[C@]2(COC(C)=O)CC[C@]3(C)[C@H](CC[C@@H]4[C@@]5(C)CC=CC(C)(C)[C@@H]5CC[C@]43C)[C@@H]12` were 95% and 98%.
The like results for `CC(C)[C@@]12CC[C@]3(COC(=O)C4CCCCC4)CC[C@]4(C)C(=C31)[C@H](C[C@@H]1[C@@]3(C)CC[C@H](OC(=O)C5CCCCC5)C(C)(C)[C@@H]3CC[C@]14C)n1c(=O)n(C(C)(C)C)c(=O)n12` were, in that order, 83% and 40%.
With `C=C(C)[C@@H]1CC[C@]2(COC(=O)COc3cc(C(C)C)ccc3C)CC[C@]3(C)[C@H](CC[C@@H]4[C@@]5(C)CC[C@H](O)C(C)(C)[C@@H]5CC[C@]43C)[C@@H]12`, in data set [2], the viability at 24 h, 50 µM was determined as 103%. Further, the Activity with Semliki Forest virus [4] was 80%.
Take `C=C(C)[C@@H]1CC[C@]2(C(=O)OC)CC[C@]3(C)[C@H](CC[C@@H]4[C@@]5(C)CC[C@H](O)C(C)(C)[C@@H]5CC[C@]43C)[C@@H]12` [METHYL BETULINATE]: in data set [2], the viability at 24 h, 50 µM turned out to be 1%. The Activity in the data set on Semliki Forest virus [4] was 68%.
The like results for `C=C(C)[C@@H]1CC[C@]2(C(=O)OC)CC[C@]3(C)[C@H](CC[C@@H]4[C@@]5(C)CCC(=O)C(C)(C)[C@@H]5CC[C@]43C)[C@@H]12` [METHYL BETULONATE] were, in that order, 83% and 71%.

The values are drawn from ChEMBL document CHEMBL1154369, “Betulin-derived compounds as inhibitors of alphavirus replication” (J Nat Prod, 2009).
